Compound activity from PubChem.
Rpn11 block = Rpn11 (PSMD14) deubiquitinase inhibitors, primary screen, biochemical, fluorescence polarization, uHTS; 26S proteasome non-ATPase regulatory subunit 14 (Homo sapiens), O00487; 0.59% of 360,000 active; human 26S proteasome, Ub4-pepOG fluorescence polarization; 20S core pre-blocked with epoxomicin; AID 588493, 2011; inhibition, % at 20 µM;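 active = inhibition at 20 µM, scaled to each plate's controls, above about 33%, limit read from the data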
STEP block = STEP phosphatase inhibitors, primary screen, biochemical, fluorescence intensity, uHTS | 0.25% of 360,000 active | recombinant STEP, OMFP fluorogenic substrate | inhibition, % at 20 µM | Tyrosine-protein phosphatase non-receptor type 5 (Homo sapiens), P54829;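 active = inhibition at 20 µM, scaled per plate between control wells, above about 37%, limit read from the data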
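Measure: Control-normalized % inhibition with plate pattern correction | Test system: STEP phosphatase, cell-free reaction | Medium: pH 6.0 Bis-Tris with DTT and Tween 20 | Technique: Fluorescence, 480/540 nm | Times: Reaction 20 min, ambient temperature | Doses: Single compound dose of 20 µM, 1% DMSO final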
SUMO1 PPI mod = modulators of SUMO1 protein-protein interactions, primary screen, biochemical, uHTS | inhibition, % at 20 µM | SUMO1 binding to a labelled peptide, TR-FRET, 1 h | 0.33% of 360,000 active; in the data active = inhibition above about 37%
Target sequence (P63165 whole entry, looked up): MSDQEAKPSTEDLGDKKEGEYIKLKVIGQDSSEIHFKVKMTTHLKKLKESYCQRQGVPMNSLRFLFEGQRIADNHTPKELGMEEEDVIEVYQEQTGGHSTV
LMPTP inh = LMPTP phosphatase inhibitors, primary screen, biochemical, fluorescence intensity, uHTS; Low molecular weight phosphotyrosine protein phosphatase (Homo sapiens), P24666; recombinant LMPTP-A, OMFP fluorogenic substrate; inhibition, % at 20 µM; 0.22% of 360,000 active; AID 651560, 2012;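 active = compounds that cut the enzyme signal by at least half of the control window in the single-dose screen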
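Test system: LMPTP-A, protein tyrosine phosphatase of low molecular weight; Input: 0.625 nM enzyme; Incubation: 50 min dark incubation at room temperature; Signal: endpoint fluorescence intensity from OMFP dephosphorylation; Read-out basis: % inhibition versus control wells.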
DNMT1 block = human DNMT1 methyltransferase inhibitors, primary screen, biochemical, molecular beacon, fluorescence, HinP1I cleavage, uHTS; 0.83% of 360,000 active; inhibition (reported as % activation of signal), % at 10 µM; AID 588458, 2011; DNA (cytosine-5)-methyltransferase 1 (Homo sapiens), P26358; in the data active = inhibition above about 50%
Scp-1 inhibitor = Scp-1 phosphatase inhibitors, primary screen, biochemical, colorimetric, uHTS; 0.88% of 340,000 active; Carboxy-terminal domain RNA polymerase II polypeptide A small phosphatase 1 (Homo …; inhibition, % at 20 µM; Recombinant Scp1, phosphopeptide, malachite green phosphate absorbance;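 active = inhibition above about 50% at 20 µM, limit read from the data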
Target sequence (Q9GZU7 76-261 limits assumed): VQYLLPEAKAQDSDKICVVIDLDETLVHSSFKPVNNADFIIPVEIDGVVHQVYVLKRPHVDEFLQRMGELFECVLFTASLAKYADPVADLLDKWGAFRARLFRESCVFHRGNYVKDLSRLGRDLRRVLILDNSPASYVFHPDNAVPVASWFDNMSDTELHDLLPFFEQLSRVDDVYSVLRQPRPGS
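System: SCP-1 catalytic domain; Reagent: Phospho 17-mer peptide substrate; Doses: one concentration, 20 µM, with 1.0% DMSO; Incubation: 45 min room-temperature reaction, 5 min colour, 30 min stabiliser; Signal: Phosphate-binding colour reagent, absorbance read at 630 nm.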
Hits are given with their value; n = inactive; x = no result given. Shown are actives, neighbours in structure and some others; about 2.3% of the full set was active somewhere.

SMILES	Rpn11 block	STEP block	SUMO1 PPI mod	LMPTP inh	DNMT1 block	Scp-1 inhibitor
N#CC(C#N)=Cc1ccc(C=C(C#N)C#N)cc1	72	n	n	n	n	n
CCOC(=O)C1CCN(/C=C2/C(=O)NC(=O)N(Cc3ccco3)C2=O)CC1	n	n	n	n	n	66
Cc1ccc(N2C(=O)NC(=O)/C(=C\c3cc(C)n(-c4ccc(C(=O)O)cc4)c3C)C2=O)cc1	n	n	n	n	n	n
CN(C)C1C(=O)C(C(N)=O)=C(O)C2(O)C(=O)C3=C(O)c4c(O)cccc4C(C)(O)C3C(O)C12 (stereo not given)	x	n	n	52	53	n
Cc1ccc(OCCn2cccc2/C=C2/C(=O)NC(=O)N(Cc3ccco3)C2=O)cc1	n	n	n	n	61	n
O=C1NC(=O)C(=Cc2ccc(-c3ccc(F)cc3O)o2)C(=O)N1	n	n	n	n	n	95
CC1Oc2cc3c(-c4c(O)cc(O)c5c(O)c6c(cc45)OC(C)C(C)C6=O)c(O)cc(O)c3c(O)c2C(=O)C1C (stereo not given)	n	n	43	n	60	n
O=C1C(=O)c2ccccc2-c2ccccc21	n	36	n	51	105	n
CC(C)(OOC1(c2ccccc2)NC(=O)c2ccccc21)c1ccccc1 (stereo not given)	x	x	n	n	x	x
Cc1ncoc1C(=O)NCC1=C(c2ccc(S(C)(=O)=O)cc2)C[C@@H]2CC[C@H]1N2CCOc1ccccc1	n	n	n	n	n	x
O=C1C(=O)c2cccc3cccc1c23	n	n	n	n	n	n
Cc1ccc(N2C(=O)NC(=O)/C(=C\C=C\c3ccco3)C2=O)cc1C	n	n	n	n	66	n
CN1C(=O)C(=Cc2ccc(Sc3ccccc3)o2)C(=O)N(C)C1=S	44	n	n	n	n	n
CN=C1CN(O)C(c2ccccc2)c2cc(Cl)ccc2N1 (stereo not given)	n	n	n	n	n	n
COc1cc2c(cc1OC)C13CCN4C=C5CCOC6CC(=O)N2C1C6C5CC43 (stereo not given)	n	n	n	n	n	n
O=C1CC=C2C3CC4N(CCC45c4cc(O)c(O)cc4N1C25)CC3=CCBr (stereo not given)	n	84	111	77	91	n
Clc1ccc(C2NCCc3[nH]cnc32)cc1 (stereo not given)	n	n	41	n	n	n
CN1C(=O)/C(=C/C=C/c2ccco2)C(=O)NC1=S	149	n	54	n	94	98
Cc1cccc(N2C(=O)NC(=O)/C(=C\C=C\c3ccco3)C2=O)c1	n	n	n	n	n	n
COc1ccc(P2(=O)Nc3ccccc3N2)cc1	n	n	n	n	n	55
N#Cc1c(/N=C/c2c(O)n(Cc3ccco3)c(=O)[nH]c2=O)sc2c1CCCC2	n	n	n	n	67	n
Cc1ccc(N2C(=O)NC(=O)/C(=C\c3cc(C)n(-c4cc(C(=O)O)cc(C(=O)O)c4)c3C)C2=O)cc1	n	n	n	n	n	51
CC(C)c1ccc(N2C(=O)NC(=O)/C(=C/c3cnc(-c4ccccc4)nc3)C2=O)cc1	n	n	n	n	n	n
CC1CCN(C(CC(=O)c2ccccc2)C(=O)c2ccccc2)CC1 (stereo not given)	n	n	n	n	n	n
COC(=O)C1=C(C(=O)OC)SC2(S1)C(C(=O)OC)=C(C(=O)OC)Sc1c2ssc1=O	63	n	n	n	n	n
COC(=O)C1(F)C(=O)NC(=O)NC1O (stereo not given)	x	x	n	n	x	x
O=C1CC=C2C3CC4N(CCC45c4ccccc4N1C25)CC3=CCO (stereo not given)	n	n	n	n	n	n
